Results as given in ChEMBL document CHEMBL1150274 (Bioorg Med Chem, 2008).
Active and inactive are the calls of the source. The calls are words filed in the database; no cut-off is given here.

Columns and labels:
Mu-type opioid receptor [1] = biological target: T1, Mu-type opioid receptor (Homo sapiens, UniProt P35372); experiment: Displacement of [3H]DAMGO from human mu opioid receptor expressed in CHO cells; format: cell-based
[2] = biological target: Delta-type opioid receptor (Homo sapiens, UniProt P41143); experiment: Displacement of [3H]naltrindole from human delta opioid receptor expressed in CHO cells; format: cell-based
[3] = biological target: T2, Kappa-type opioid receptor (Homo sapiens, UniProt P41145); experiment: Displacement of [3H]U69,593 from human kappa opioid receptor expressed in CHO cells; format: cell-based
[4] = biological target: T2, Kappa-type opioid receptor; experiment: Antagonist activity at human kappa opioid receptor expressed in CHO cells assessed as inhibition of U50,488-stimulated [35S]GTPgammaS binding; format: functional, cell-based
Method in brief: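 κ-receptor CHO membranes were incubated with compound in the presence of 100 nM U50,488 in a [35S]GTPγS binding assay.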

Mu-type opioid receptor [5] = biological target: T1, Mu-type opioid receptor; experiment: Activity at human mu opioid receptor expressed in CHO cells assessed as stimulation of [35S]GTPgammaS binding relative to basal level; format: functional, cell-based
Method in brief: (§1)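 Twelve compound concentrations were incubated with CHO membranes (κ 15 μg, μ 7.5 μg) and 0.080 nM [35S]GTPγS for 60 min at 30°C. Nonspecific binding was defined with 10 μM GTPγS. Samples were filtered and counted. Emax was taken with basal set at 0%, with EC50. Mean ± SEM, ≥3 experiments in triplicate.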

Mu-type opioid receptor [6] = biological target: T1, Mu-type opioid receptor; experiment: Antagonist activity at human mu opioid receptor expressed in CHO cells assessed as inhibition of DAMGO-stimulated [35S]GTPgammaS binding; format: functional, cell-based
[7] = biological target: T2, Kappa-type opioid receptor; experiment: Activity at human kappa opioid receptor expressed in CHO cells assessed as stimulation of [35S]GTPgammaS binding relative to basal level; format: functional, cell-based; method in brief: as §1
[8] = biological target: T2, Kappa-type opioid receptor; experiment: Activity at human kappa opioid receptor expressed in CHO cells assessed as stimulation of [35S]GTPgammaS binding; format: functional, cell-based; method in brief: as §1

Delta-type opioid receptor, sequence (P41143 whole entry): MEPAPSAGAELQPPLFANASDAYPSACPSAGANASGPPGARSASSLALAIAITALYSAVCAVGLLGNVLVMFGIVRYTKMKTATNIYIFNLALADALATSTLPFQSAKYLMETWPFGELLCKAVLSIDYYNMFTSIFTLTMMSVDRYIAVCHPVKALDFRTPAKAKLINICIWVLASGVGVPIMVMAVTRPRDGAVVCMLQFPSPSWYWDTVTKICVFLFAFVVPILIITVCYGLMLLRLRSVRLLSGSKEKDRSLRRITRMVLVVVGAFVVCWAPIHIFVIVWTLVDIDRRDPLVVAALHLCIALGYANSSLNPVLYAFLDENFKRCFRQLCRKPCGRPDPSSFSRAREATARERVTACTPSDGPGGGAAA
T1 sequence (P35372 whole entry): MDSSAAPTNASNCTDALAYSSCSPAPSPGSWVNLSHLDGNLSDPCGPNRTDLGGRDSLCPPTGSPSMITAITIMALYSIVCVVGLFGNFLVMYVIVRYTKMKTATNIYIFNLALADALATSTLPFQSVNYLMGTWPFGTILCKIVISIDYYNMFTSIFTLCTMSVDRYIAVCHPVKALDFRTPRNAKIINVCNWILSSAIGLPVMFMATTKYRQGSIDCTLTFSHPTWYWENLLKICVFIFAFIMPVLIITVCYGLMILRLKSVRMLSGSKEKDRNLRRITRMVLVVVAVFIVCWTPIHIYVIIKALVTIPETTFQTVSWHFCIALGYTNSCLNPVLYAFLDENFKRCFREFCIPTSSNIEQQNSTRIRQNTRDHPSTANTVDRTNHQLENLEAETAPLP
T2 sequence (P41145 whole entry): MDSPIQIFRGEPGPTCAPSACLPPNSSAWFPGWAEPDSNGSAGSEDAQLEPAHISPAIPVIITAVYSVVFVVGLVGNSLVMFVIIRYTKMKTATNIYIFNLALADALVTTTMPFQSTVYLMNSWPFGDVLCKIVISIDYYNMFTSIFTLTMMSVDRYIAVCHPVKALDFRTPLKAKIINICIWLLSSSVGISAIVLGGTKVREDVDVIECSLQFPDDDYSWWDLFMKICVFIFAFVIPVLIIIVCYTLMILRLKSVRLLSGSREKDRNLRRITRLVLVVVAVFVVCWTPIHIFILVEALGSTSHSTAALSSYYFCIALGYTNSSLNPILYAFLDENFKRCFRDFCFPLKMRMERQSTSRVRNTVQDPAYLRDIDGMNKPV

`C[C@H]1C2Cc3cc4ncnc(NCCc5ccc(-c6ccccc6)cc5)c4cc3[C@@]1(C)CCN2CC1CC1` (mixture of isomers) gave a Ki (Mu-type opioid receptor [1]) of 28 nM, a Ki [2] of 410 nM and a Ki [3] of 140 nM.

`C[C@H]1C2Cc3cc4ncnc(NCc5ccccc5)c4cc3[C@@]1(C)CCN2CC1CC1` (mixture of isomers) was tested, and the Ki (Mu-type opioid receptor [1]) was 88 nM, the Ki [2] was 1000 nM and the Ki [3] was 48 nM.

With `C[C@H]1C2Cc3ccc4c(NCCc5ccc(-c6ccccc6)cc5)ncnc4c3[C@@]1(C)CCN2CC1CC1` (mixture of isomers) the Ki (Mu-type opioid receptor [1]) was 6.9 nM, the Ki [2] was 52 nM and the Ki [3] was 8.6 nM.

In the case of `C[C@H]1C2Cc3ccc4c(N)ncnc4c3[C@@]1(C)CCN2CC1CC1` (mixture of isomers), the IC50 [4] is reported as 1300 nM, the Imax [4] is reported as 75% and the Emax (Mu-type opioid receptor [5]) is reported as 0.64%. For the same molecule, the IC50 (Mu-type opioid receptor [6]) was 28 nM, the Imax (Mu-type opioid receptor [6]) was 88% and the Emax [7] was 6.3%. It also gave a Ki (Mu-type opioid receptor [1]) of 0.55 nM, a Ki [2] of 120 nM and a Ki [3] of 1 nM.

In the case of `C[C@H]1C2Cc3cc4cc[nH]c(=O)c4cc3[C@@]1(C)CCN2CC1CC1` (mixture of isomers), the Activity [4] is reported as “inactive”, the Emax (Mu-type opioid receptor [5]) is reported as 27% and the IC50 (Mu-type opioid receptor [6]) is reported as 850 nM. For the same molecule, the Imax (Mu-type opioid receptor [6]) was 69%, the EC50 [8] was 60 nM and the Emax [7] was 91%. The Ki (Mu-type opioid receptor [1]) was 5.5 nM, the Ki [2] was 74 nM and the Ki [3] was 0.74 nM.

For `C[C@H]1C2Cc3cc([N+](=O)[O-])c(O)cc3[C@@]1(C)CCN2CC1CC1` (mixture of isomers), the Ki (Mu-type opioid receptor [1]) was 3800 nM, the Ki [2] was over 10000 nM and the Ki [3] was 580 nM.

With `C[C@H]1C2Cc3ccc(C(N)=O)c([N+](=O)[O-])c3[C@@]1(C)CCN2CC1CC1` (mixture of isomers) the Ki (Mu-type opioid receptor [1]) was 20 nM, the Ki [2] was 220 nM and the Ki [3] was 34 nM.

In the case of `C[C@H]1C2Cc3cc([N+](=O)[O-])c(C(N)=O)cc3[C@@]1(C)CCN2CC1CC1` (mixture of isomers), the Ki (Mu-type opioid receptor [1]) is reported as 630 nM, the Ki [2] is reported as 730 nM and the Ki [3] is reported as 110 nM.

With `C[C@H]1C2Cc3cc4ncnc(N)c4cc3[C@@]1(C)CCN2CC1CC1` (mixture of isomers) the Ki (Mu-type opioid receptor [1]) was 890 nM, the Ki [2] was over 10000 nM and the Ki [3] was 560 nM.

Molecule `C[C@H]1C2Cc3ccc(O)c([N+](=O)[O-])c3[C@@]1(C)CCN2CC1CC1` (mixture of isomers) has a Ki (Mu-type opioid receptor [1]) of 32 nM, a Ki [2] of 1900 nM and a Ki [3] of 3.2 nM.

`C[C@H]1C2Cc3ccc4c(NCc5ccccc5)ncnc4c3[C@@]1(C)CCN2CC1CC1` (mixture of isomers) gave a Ki (Mu-type opioid receptor [1]) of 44 nM, a Ki [2] of 1500 nM and a Ki [3] of 240 nM.

`C[C@H]1C2Cc3ccc(C(N)=O)c(N)c3[C@@]1(C)CCN2CC1CC1` (mixture of isomers) was tested, and the Activity [4] was “inactive”, the Emax (Mu-type opioid receptor [5]) was 4.6% and the IC50 (Mu-type opioid receptor [6]) was 31 nM. It also gave an Imax (Mu-type opioid receptor [6]) of 93%, an EC50 [8] of 15 nM and an Emax [7] of 38%. The Ki (Mu-type opioid receptor [1]) was 0.55 nM, the Ki [2] was 35 nM and the Ki [3] was 0.7 nM.
